According to ChEMBL document CHEMBL3272270, “Potential antitumor agents. 23. 4'-(9-Acridinylamino)alkanesulfonanilide congeners bearing hydrophilic functionality” (J Med Chem, 1977):

Legend:
Mus musculus = experiment: Toxicity in sc implanted mouse L1210 cells allografted C3H/DBA2 F1 hybrid hybrid mouse assessed as optimum dose required to increase life span treated ip after 24 hrs after tumor inoculation and continued for 5 days; format: organism-based; conditions: in vivo
Outline: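 10^5 L1210 cells implanted sc above the right axilla in 18.5-22.5-g C3H/DBA2 F1 hybrid mice. Ip dosing (0.2 mL per dose) ran daily for 5 days from 24 h. Dilution series at 0.18 log intervals, with the median dose set at the earlier ip L1210 optimum. Six mice per dose, one control group per six test groups. Tests were repeated until the highest dose was toxic and the lowest clearly suboptimal.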

[1] = Retardation factor, Rm of the compound by reversed phase partition chromatography; format: physicochemical
L1210 [2] = experiment: Antileukemic activity against ip implanted mouse L1210 cells in C3H/DBA2 F1 hybrid hybrid mouse assessed as increase life span treated ip after 24 hrs after tumor inoculation and continued for 5 days; format: functional
Outline: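 10^5 L1210 cells implanted ip in 18.5-22.5-g C3H/DBA2 F1 hybrid mice. Drug given ip from 24 h after inoculation, continuing for 5 days, each dose in 0.2 mL. Dose levels spaced at 0.18 log intervals, six mice per dose, one control group per six test groups. Read-out is life extension; 50-day survivors counted as cures.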

L1210 [3] = experiment: Antileukemic activity against sc implanted mouse L1210 cells in C3H/DBA2 F1 hybrid hybrid mouse assessed as increase life span treated ip after 24 hrs after tumor inoculation and continued for 5 days; format: functional
Outline: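 10^5 L1210 cells implanted sc above the right axilla in 18.5-22.5-g C3H/DBA2 F1 hybrid mice. Drug given ip (0.2 mL) from 24 h for 5 days. Dilution series at 0.18 log intervals, centred on the optimum ip L1210 dose. Top dose had to show toxicity and lowest dose had to be suboptimal, otherwise the test was repeated. Read-out is life extension.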

[4] = Half life in mouse L1210 cells allografted C3H/DBA2 F1 hybrid hybrid mouse

half-life [4] | SMILES | Activity (Mus musculus) | Rm [1] | ILS (L1210 [2]) | ILS (L1210 [3])
 | Br.CS(=O)(=O)N(CC(O)CO)c1ccc(Nc2c3ccccc3nc3ccccc23)cc1 (configuration not stated) | 65 mg/kg | -0.03 | >25% | 
 | Cl.O=C(Nc1ccc(Nc2c3ccccc3nc3ccccc23)cc1)OCC(O)CO (configuration not stated) | 25 mg/kg | -0.06 | 63% | >25%
 | Br.COc1cc(NS(C)(=O)=O)ccc1Nc1c2ccccc2nc2cc(CCC(N)=O)ccc12 | 125 mg/kg | -0.25 | 58% | 
 | COC(=O)NNC(=O)Nc1ccc(Nc2c3ccccc3nc3ccccc23)cc1.Cl | > 500 mg/kg | -0.04 | 67% | 
 | COc1cc(NS(C)(=O)=O)ccc1Nc1c2ccccc2nc2c(OCC(O)CO)cccc12.Cl (configuration not stated) | 17 mg/kg | -0.09 | 123% | 43%
 | CNC(=O)c1cccc2c(Nc3ccc(NS(C)(=O)=O)cc3OC)c3ccccc3nc12.Cl | 8.3 mg/kg | 0.06 | 166% | 59%
 | COc1ccc(Nc2c3ccccc3nc3cc(N)ccc23)cc1.Cl | 15 mg/kg | 0.31 | 66% | 
 | CCCS(=O)(=O)Nc1ccc(Nc2c3ccccc3nc3c(C(=O)N[C@H]4[C@@H](OC)O[C@H](CO)[C@@H](O)[C@@H]4O)cccc23)c(OC)c1.Cl | 400 mg/kg | -0.1 | 180% | 51%
 | CN(C)C(=O)CCS(=O)(=O)Nc1ccc(Nc2c3ccccc3nc3ccccc23)cc1.Cl | 150 mg/kg | 0.17 | 63% | 
 | Cl.NC(=O)NCCS(=O)(=O)Nc1ccc(Nc2c3ccccc3nc3ccccc23)cc1 | 200 mg/kg | -0.21 | 53% | >25%
 | CS(=O)(=O)Nc1ccc(Nc2c3ccccc3nc3ccccc23)cc1 | 45 mg/kg | 0 | 107% | 28%
 | COc1cc(NS(C)(=O)=O)ccc1Nc1c2ccccc2nc2c(C(=O)N[C@H]3[C@@H](OC)O[C@H](CO)[C@@H](O)[C@@H]3O)cccc12.Cl | 180 mg/kg | -0.57 | 100% | 49%
 | COc1cc(NS(C)(=O)=O)ccc1Nc1c2ccccc2nc2ccccc12 [AMSACRINE] | 6.7 mg/kg | 0.18 | 114% | 27%
 | CC(=O)N(C)CCS(=O)(=O)Nc1ccc(Nc2c3ccccc3nc3ccccc23)cc1.Cl | 200 mg/kg | 0.05 | 54% | 
 | COc1cc(NS(C)(=O)=O)ccc1Nc1c2ccccc2nc2c(OCCO)cccc12.Cl | 5 mg/kg | 0.09 | 112% | 28%
 | Cl.O=C1CCS(=O)(=O)N1c1ccc(Nc2c3ccccc3nc3ccccc23)cc1 | 200 mg/kg | 0.13 | 33% | 
 | COC(=O)NCCS(=O)(=O)Nc1ccc(Nc2c3ccccc3nc3ccccc23)cc1.Cl | > 500 mg/kg | 0.24 | 67% | 
 | Cl.NC(=O)N1CCN(c2ccc(Nc3c4ccccc4nc4ccccc34)cc2)CC1 | 37 mg/kg | -0.11 | 78% | 
 | COc1ccc(Nc2c3ccccc3nc3cc([N+](=O)[O-])ccc23)cc1.Cl | 90 mg/kg | 0.49 | 33% | 
 | COc1cc(NS(C)(=O)=O)ccc1Nc1c2ccccc2nc2c(C(=O)NCC(O)CO)cccc12.Cl (configuration not stated) | 92 mg/kg | -0.36 | 72% | 
 | Br.CN1CCN(c2ccc(Nc3c4ccccc4nc4cc([N+](=O)[O-])ccc34)cc2)CC1 | 60 mg/kg | -0.78 | >25% | 
 | CNC(=O)Nc1ccc(Nc2c3ccccc3nc3ccccc23)cc1 | 60 mg/kg | 0.25 | 112% | >25%
 | CNC(=O)Nc1ccc(Nc2c3ccccc3nc3ccccc23)c(OC)c1.Cl | 50 mg/kg | 0.51 | 72% | 
 | COc1cc(NS(C)(=O)=O)ccc1Nc1c2ccc(I)cc2nc2c(OCC(O)CO)cccc12.Cl (configuration not stated) | 62 mg/kg | 0.06 |  | >25%

half-life [4] | SMILES | Activity (Mus musculus) | Rm [1] | ILS (L1210 [2]) | ILS (L1210 [3])
 | Br.COc1cc(NS(C)(=O)=O)ccc1Nc1c2ccccc2nc2c(CCC(N)=O)cccc12 | 15 mg/kg | -0.17 | 94% | 30%
 | CC(CS(=O)(=O)Nc1ccc(Nc2c3ccccc3nc3ccccc23)cc1)C(N)=O.Cl (configuration not stated) | 50 mg/kg | -0.11 | >25% | 
 | Cl.NC(=O)CCS(=O)(=O)Nc1ccc(Nc2c3ccccc3nc3ccccc23)cc1 | > 500 mg/kg | -0.34 | 67% | 
 | Br.CN1CCN(c2ccc(Nc3c4ccccc4nc4ccccc34)cc2)CC1 | 50 mg/kg | -0.68 | >25% | 
 | COc1cc(NS(C)(=O)=O)ccc1Nc1c2ccccc2nc2c(C(N)=O)cccc12.Cl | 25 mg/kg | -0.27 | 140% | 36%
12 min | Nc1ccc(Nc2c3ccccc3nc3ccccc23)cc1 |  |  |  | 
 | CC(=O)N1CCN(c2ccc(Nc3c4ccccc4nc4ccccc34)cc2)CC1.Cl | 75 mg/kg | 0.23 | 81% | 
 | COc1cc(NS(C)(=O)=O)ccc1Nc1c2ccccc2nc2c(C(=O)NCC(N)=O)cccc12.Cl | 62 mg/kg | -0.54 | 105% | 41%
 | O=[N+]([O-])c1ccc2c(Nc3ccc(N4CCNCC4)cc3)c3ccccc3nc2c1 | 15 mg/kg | -0.81 | >25% | 
 | CCOC(=O)N1CCN(C(=O)Nc2ccc(Nc3c4ccccc4nc4ccccc34)cc2)CC1.Cl | 50 mg/kg | 0.59 | 29% | 
 | COC(=O)CCS(=O)(=O)Nc1ccc(Nc2c3ccccc3nc3ccccc23)cc1.Cl | > 500 mg/kg | 0.57 |  | >25%
 | Cl.O=C(O)CCS(=O)(=O)Nc1ccc(Nc2c3ccccc3nc3ccccc23)cc1 | 350 mg/kg | 0.1 | >25% | 
 | CCOC(=O)NNc1ccc(Nc2c3ccccc3nc3ccccc23)cc1.Cl | 25 mg/kg | 0.41 | 67% | 
 | CS(=O)(=O)NCCS(=O)(=O)Nc1ccc(Nc2c3ccccc3nc3ccccc23)cc1.Cl | 110 mg/kg | -0.14 | 33% | 
 | CC(=O)NCCCS(=O)(=O)Nc1ccc(Nc2c3ccccc3nc3ccccc23)cc1.Cl | > 500 mg/kg | -0.01 | 26% | 
 | Br.c1ccc2c(Nc3ccc(N4CCNCC4)cc3)c3ccccc3nc2c1 | 15 mg/kg | -0.8 | >25% | 
 | COCCS(=O)(=O)Nc1ccc(Nc2c3ccccc3nc3ccccc23)cc1.Cl | 280 mg/kg | 0.21 | 79% | 25%
 | COc1cc(NS(C)(=O)=O)ccc1Nc1c2ccccc2nc2c(C(=O)N[C@H]3[C@@H](OC)O[C@H](COC(C)=O)[C@@H](OC(C)=O)[C@@H]3OC(C)=O)cccc12.Cl | > 400 mg/kg | 0.62 | >25% | 
 | CC(=O)NCCS(=O)(=O)Nc1ccc(Nc2c3ccccc3nc3ccccc23)cc1.Cl | 50 mg/kg | -0.06 | 94% | >25%
 | CS(=O)(=O)N1CCN(c2ccc(Nc3c4ccccc4nc4ccccc34)cc2)CC1.Cl | 200 mg/kg | 0.21 | 69% | 
 | Cl.O=C1CNC(=O)N1CCS(=O)(=O)Nc1ccc(Nc2c3ccccc3nc3ccccc23)cc1 | 160 mg/kg | -0.19 | 51% | >25%
 | Cc1cc(NS(C)(=O)=O)ccc1Nc1c2ccccc2nc2c(OCC(O)CO)cccc12.Cl (configuration not stated) | 100 mg/kg | -0.03 | 110% | 41%
 | COc1cc(NS(C)(=O)=O)ccc1Nc1c2ccccc2nc2c(C(=O)N(C)C)cccc12.Cl | 15 mg/kg | 0.09 | 84% | 61%
